# Measurements: ChEMBL document CHEMBL1777677, “Synthesis of chromone carboxamide derivatives with antioxidative and calpain inhibitory properties” (Eur J Med Chem, 2011)
# Legend:
# [1] = Inhibition of human erythrocyte calpain using Suc-Leu-Tyr-AMC substrate after 30 mins by spectrofluorimetry
# Procedure, shortened: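 Human erythrocyte calpain I, 34 nM stock added to start, with Suc-Leu-Tyr-AMC, NaCl and CaCl2 in 50 mM Tris–HCl pH 7.5, 1 mM DTT; DMSO ≤1% final. After 30 min at rt, AMC fluorescence read (ex 380/em 460 nm) against calpain-free blank. IC50 from percent inhibition across concentrations; means ± SD, three independent experiments.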
# [2] = tested on: Radical scavenging activity; assay: Antioxidant activity assessed as DPPH free radical scavenging activity after 30 mins; format: functional
# Procedure, shortened: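 Test samples in ethanol mixed with 100 µM ethanolic DPPH, incubated 37 °C for 30 min; absorbance read at 515 nm. Percent inhibition taken against ethanol-treated controls; IC50 is the concentration scavenging 50% of DPPH radicals. Means ± SD of three independent experiments.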
# [3] = tested on: Liver; assay: Antioxidant activity in rat liver homogenates assessed as inhibition of iron-ascorbic acid mix-induced lipid peroxidation after 30 mins by TBARS assay; format: functional, tissue-based; settings: 0.5 h
# Procedure, shortened: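 Rat liver homogenate (11 mg protein/ml, Bradford vs BSA) incubated with 10 µM […], 0.4 mM ascorbic acid and graded compound concentrations in 50 mM Tris–HCl pH 7.5, 37 °C for 30 min. Stopped with TBA–TCA reagent containing HCl and BHT, heated 95 °C 30 min, centrifuged, supernatant A535 read. IC50 from three independent experiments, means ± SD.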
SMILES,IC50 [1] [nM],IC50 [2] [nM],IC50 [3] [nM]
Cc1c(C(=O)N[C@@H](Cc2ccccc2)C(=O)C(=O)NCc2ccccc2)oc2cc(O)ccc2c1=O,130,–,–
COc1ccc2c(=O)c(C)c(C(=O)N[C@@H](Cc3ccccc3)C(=O)C(N)=O)oc2c1,120,–,–
O=C1O[C@H]([C@@H](O)CO)C(O)=C1O [ASCORBIC ACID],–,30800,> 100000
Cc1c(C(=O)N[C@@H](Cc2ccccc2)C(=O)C(N)=O)oc2ccccc2c1=O,70,> 100000,> 100000
COc1cc2oc(C(=O)N[C@@H](Cc3ccccc3)C(=O)C(=O)NCc3ccccc3)c(C)c(=O)c2cc1O,110,–,–
COc1ccc(CCNC(=O)C(=O)[C@H](Cc2ccccc2)NC(=O)c2oc3cc(OC)c(OC)cc3c(=O)c2C)cc1,270,–,–
COc1ccc(CCNC(=O)C(=O)[C@H](Cc2ccccc2)NC(=O)c2oc3cc(OC)ccc3c(=O)c2C)cc1,230,–,–
Cc1c(C(=O)N[C@@H](Cc2ccccc2)C(=O)C(=O)NCc2ccccc2)oc2cc(O)c(O)cc2c1=O,280,26500,48700
COc1ccc(CCNC(=O)C(=O)[C@H](Cc2ccccc2)NC(=O)c2oc3cc(O)c(O)cc3c(=O)c2C)cc1,1290,41400,52500
COc1ccc(CCNC(=O)C(=O)[C@H](Cc2ccccc2)NC(=O)c2oc3cc(O)ccc3c(=O)c2C)cc1,90,–,–
COc1cc2oc(C(=O)N[C@@H](Cc3ccccc3)C(=O)C(=O)NCc3ccccc3)c(C)c(=O)c2cc1OC,190,–,–
COc1ccc(CCNC(=O)C(=O)[C@H](Cc2ccccc2)NC(=O)c2oc3cc(OC)c(O)cc3c(=O)c2C)cc1,100,–,–
COc1ccc2c(=O)c(C)c(C(=O)N[C@@H](Cc3ccccc3)C(=O)C(=O)NCc3ccccc3)oc2c1,430,–,–
COc1cc2oc(C(=O)N[C@@H](Cc3ccccc3)C(=O)C(N)=O)c(C)c(=O)c2cc1OC,90,–,–
